Experimental data from different studies.
Each line is one published result; the experiments were not run side by side.
Target: Cannabinoid receptor 2 (CNR2, Homo sapiens, UniProt P34972)
Read-out: ligand displacement
Method: radioligand

`CCOC(=O)C(CC)(CCCSC)NC(=O)c1ccc(C2CC2)c(Cc2ccc(F)cc2)n1` (stereo not drawn) has a Ki of 1.3 nM (cell membranes).
`CCCCCc1cc(O)c(C/C=C(\C)CCC=C(C)C)c(O)c1C(=O)O` has a Ki of greater than 10000 nM (cell membranes).
With `CCCS(=O)(=O)Oc1ccc(-n2c(-c3ccc(Cl)cc3Cl)nc(C(=O)NN3CCCCC3)c2C)cc1` the Ki was 35 nM (cell membranes).
The Ki of `CCCCCn1c2ccccc2c2cc(C(=O)NCC3CCN(CC(=O)NC(C)(C)C)CC3)ccc21` is reported as greater than 5000 nM.
The Ki of `CCOC(=O)C(CCCOC)NC(=O)c1ccc(C2CC2)c(Cc2ccc(F)cc2)n1` (stereo not drawn) is reported as 17 nM (cell membranes).
With `CCCCCn1cc(C(=O)C2C(C)(C)C2(C)C)c2ccccc21` the Ki was 4.51 nM (cell membranes).
The Ki of `CCCCCc1cc(O)c(C/C=C(\C)CCC2OC2(C)C)c(O)c1` (stereo not drawn) is reported as 4720 nM (cell membranes).
With `CCCC(C)(C)c1ccc2c(c1)OC(C)(C)[C@@H]1CC=C(C)C[C@@H]21` the Ki was 34.9 nM (cell membranes).
For `CCCCCc1cc(O)c2c(c1)OC(C)(C)c1ccc(C)cc1-2`, the Ki was 73 nM (cell membranes).
With `Cc1nonc1Cn1nnc2c(N3CC[C@H](O)C3)nc(C(C)(C)C)nc21` the Ki was 11 nM (cell membranes).
The Ki of `CCCCC/C=C\C/C=C\C/C=C\C/C=C\CCCC(=O)NCCCl` is reported as 5200 nM (cell membranes).
For `CCCCCc1cc(O)c2c(c1)OC(C)(C)[C@@H]1CC=C(C)[C@H](O)[C@@H]21`, the Ki was 30 nM (cell membranes).
`CCOC(=O)C(CC)(CCCSCCOCCOCCNc1ccc([N+](=O)[O-])c2nonc12)NC(=O)c1ccc(C2CC2)c(Cc2ccc(F)cc2)n1` (racemic) gave a Ki of 22 nM (cell membranes).
With `CCCCCc1cc(O)c2c(c1)OC(C)(C)[C@@H]1CC[C@](C)(O)[C@@H](O)[C@@H]21` the Ki was 2140 nM (cell membranes).
For `CCOC(=O)C(CC)(CCCSCCOCCOCCOCCNC(=O)OC(C)(C)C)NC(=O)c1ccc(C2CC2)c(Cc2ccc(F)cc2)n1` (stereo not drawn), the Ki was 138 nM (cell membranes).
